# In ChEMBL document CHEMBL2346635, “6-Oxo and 6-thio purine analogs as antimycobacterial agents” (Bioorg Med Chem, 2013):
# Activity calls are given as the source filed them. The rule behind the calls is not given here.
# Key:
# [1] = tested on: Mycobacterium tuberculosis; assay: Antitubercular activity against Mycobacterium tuberculosis infected in gamma interferon gene-disrupted (GKO) C57BL/6 mouse model assessed as reduction of bacterial load in spleen; format: functional
# [2] = tested on: Mycobacterium tuberculosis; assay: Antimycobacterial activity against Mycobacterium tuberculosis H37Rv ATCC 27294 assessed as growth inhibition by radiometric BACTEC assay; format: functional
# Mus musculus = assay: Acute toxicity in mouse infected with Mycobacterium tuberculosis at 100 to 500 mg/kg; format: organism-based; set-up: dose 100-500 mg/kg; settings: in vivo
# [3] = tested on: Mycobacterium tuberculosis; assay: Antitubercular activity against Mycobacterium tuberculosis infected in gamma interferon gene-disrupted (GKO) C57BL/6 mouse model assessed as reduction of bacterial load in lungs; format: functional
# [4] = tested on: Mycobacterium tuberculosis; assay: Antimycobacterial activity against Mycobacterium tuberculosis H37Ra ATCC 25177 assessed as growth inhibition by Alamar blue microdilution broth assay; format: functional
# Method in brief: (§1)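 Alamar blue colorimetric microdilution in Middlebrook 7H9 broth with 0.2% glycerol and ADC enrichment. Primary screen at 1.28 and 12.8 µg/mL. Actives (≤12.8 µg/mL) retested in two-fold dilutions. MIC99 is the lowest concentration giving complete growth inhibition.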
# [5] = tested on: Mycobacterium tuberculosis; assay: Antimycobacterial activity against Mycobacterium tuberculosis H37Rv ATCC 27294 assessed as growth inhibition at 6.25 ug/ml by radiometric BACTEC assay; format: functional
# Method in brief: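 Primary screen at a single 6.25 µg/mL in radiometric BACTEC 12B medium. Value is percent growth inhibition.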
# [6] = Selectivity index, ratio of CC50 for african green monkey Vero cells to MIC90 for Mycobacterium tuberculosis H37Rv ATCC 27294; format: functional
# Method in brief: (§2)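 SI calculated as VERO CC50 (non-radioactive proliferation assay) divided by H37Rv MIC90 from radiometric BACTEC in 12B medium.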
# Mycobacterium avium = assay: Antimycobacterial activity against Mycobacterium avium Nj211 assessed as growth inhibition by Alamar blue microdilution broth assay; format: functional; method in brief: as §1
# Vero = assay: (§3) Cytotoxicity against african green monkey Vero cells by non-radioactive cell proliferation assay; format: cell-based; settings: chlorocebus sabaeus, vero
# [7] = tested on: Mycobacterium tuberculosis; assay: Antimycobacterial activity against Mycobacterium tuberculosis H37Rv ATCC 27294 assessed as growth inhibition by radiometric BACTEC assay in presence of 6.5 uM beta-lactam antibiotic, Meropenem; format: functional
# [8] = tested on: Mycobacterium tuberculosis; assay: Antimycobacterial activity against p-aminosalicylic acid-resistant Mycobacterium tuberculosis assessed as growth inhibition by Alamar blue assay; format: functional
# [9] = tested on: Mycobacterium tuberculosis; assay: Antimycobacterial activity against Mycobacterium tuberculosis Erdman assessed as growth inhibition by Alamar blue assay; format: functional
# [10] = Selectivity index, ratio of CC50 for african green monkey Vero cells to MIC for Mycobacterium tuberculosis H37Rv ATCC 27294; format: functional; method in brief: as §2
# [11] = tested on: Mycobacterium tuberculosis; assay: Antimycobacterial activity against Mycobacterium tuberculosis H37Rv ATCC 27294 assessed as growth inhibition by Alamar blue assay; format: functional
# [12] = as §3; format: cell-based; settings: chlorocebus sabaeus, Vero cells
# [13] = Selectivity index, ratio of IC50 for african green monkey Vero cells to MIC for Mycobacterium tuberculosis H37Rv ATCC 27294; format: functional
# Method in brief: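 SI taken as CC50 in VERO cells divided by MIC90 against Mtb H37Rv (ATCC 27294). CC50 comes from a non-radioactive cell proliferation assay run alongside the MIC determination. MIC90 is the lowest concentration giving ≥90% growth inhibition in a radiometric BACTEC 12B-medium assay.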
Structure (SMILES),log10cfu [1],Activity (Mus musculus),log10cfu [3],inhibition at 6.25 µg/mL [5] [%],inhibition [5],MIC [2] [µg/mL],MIC90 [9] [µg/mL],Selectivity Index [10],MIC90 [11] [µg/mL],CC50 [12] [µg/mL],other results
CCCCCCCCCCCCOc1nc(N)nc2[nH]cnc12,-0.05,Non-toxic,-0.141,94,,,,,,,MIC90 [2]: 0.78 µg/mL; MIC99 [4]: > 6.4 µg/mL; Selectivity Index [6]: >12.8; MIC99 (Mycobacterium avium): > 6.4 µg/mL; CC50 (Vero): > 10 µg/mL
CSc1ncnc2c1ccn2CC(=O)Nc1ccc(C)c(C)c1,,,,,inactive,,,,,,IC90 [2]: > 100 µM; IC90 [7]: 7.31 µM
CCCCCCCCCCCCSc1ncnc2c1ncn2CC(=O)OCC,0.2,Non-toxic,0.46,,inactive,0.78,3.13,>12.8,3.13,> 10,MIC90 [8]: 3.13 µg/mL
CCCCCCCCCCSc1ncnc2c1ncn2CC(=O)OC(C)(C)C,,,,,inactive,3.13,,>3.19,,> 10,
CCCCCCCCCCSc1ncnc2c1ncn2CC(=O)OCC,,,,,inactive,1.56,12.5,>40,6.25,> 62.5,
Cc1nc(N)c2ncn([C@@H]3O[C@H](CO)[C@@H](O)[C@H]3O)c2n1 [2-METHYLADENOSINE],,,,99,,3,,,,,Selectivity Index [13]: >1000; IC50 (Vero): 1000 µg/mL
